pIC50: −log10 of the molar value.
Columns and labels:
Platelet [1] = test: Inhibition of ADP-induced platelet aggregation in human platelet rich plasma incubated 1 min prior ADP induction measured after 3 mins by Born's method using aggregometer; type: functional, cell-free; details: for pIC50: Homo sapiens, Platelet, Plasma
Summary of the method: (§1)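 Citrated (3.8% sodium citrate, 1:9) venous blood from healthy donors free of aspirin/NSAIDs for at least 14 days. PRP prepared by centrifugation, with PPP as the baseline blank. Compound in DMSO (below 0.5% final) added to 500 µL PRP 1 min before 10 µM ADP (final), at 37 °C. Aggregation is the maximum tracing height over at least 3 min, expressed as % inhibition versus vehicle. IC50 comes from non-linear regression, mean ± S.E.M., n = 3.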

Platelet [2] = test: Inhibition of ADP-induced platelet aggregation in human platelet rich plasma assessed as platelet aggregation at 300 uM incubated 1 min prior ADP induction measured after 3 mins by Born's method using aggregometry relative to control; type: functional; design: scale not given: the % may be the effect or the level left
Summary of the method: (§2)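 Human citrated PRP from drug-free healthy donors, with PPP as the blank, in an aggregometer at 37 °C. Compound added at 300 µM final in DMSO (below 0.5%) for 1 min, then 10 µM ADP final. Maximum aggregation tracing height read over at least 3 min and compared with the DMSO vehicle control.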

Platelet [3] = test: Inhibition of ADP-induced platelet aggregation in human platelet rich plasma at 300 uM incubated 1 min prior ADP induction measured after 3 mins by Born's method using aggregometer relative to control; type: functional; summary of the method: as §2
Platelet [4] = test: Inhibition of arachidonic acid-induced platelet aggregation in human platelet rich plasma incubated 1 min prior arachidonic acid induction measured after 3 mins by Born's method using aggregometer; type: functional, cell-free; details: for pIC50: Homo sapiens, Platelet, Plasma
Summary of the method: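 Citrated PRP from healthy volunteers free of aspirin/NSAIDs for at least 14 days, with PPP as the baseline blank. Compound in DMSO (below 0.5% final) preincubated 1 min in 500 µL PRP at 37 °C, then 0.5 mM arachidonic acid (final) added. Maximum aggregation height over at least 3 min gives % inhibition versus vehicle. IC50 by non-linear regression, mean ± S.E.M. of 3 experiments.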

Platelet [5] = test: Inhibition of ADP-induced platelet aggregation in human platelet rich plasma; type: functional, cell-free; summary of the method: as §1

Row | SMILES | inhibition (INH) (Platelet [1]) [%] | Activity (Platelet [2]) [%] | inhibition at 300 µM (Platelet [3]) [%] | also measured
1 | CCSc1nc(NCc2ccccc2)c2ncn([C@@H]3O[C@H](CO)[C@@H](O)[C@H]3O)c2n1 | >50 | – | – | –
2 | CCCCCCNc1nc(SCC)nc2c1ncn2[C@@H]1O[C@H](CO)[C@@H](O)[C@H]1O | – | 57 | < 50 | –
3 | CCCCCCNc1nc(SCCC)nc2c1ncn2[C@@H]1O[C@H](CO)[C@@H](O)[C@H]1O | >50 | – | – | –
4 | CCCCCCNc1nc(SCCCC)nc2c1ncn2[C@@H]1O[C@H](CO)[C@@H](O)[C@H]1O | – | 66 | < 50 | –
5 | CCSc1nc(NC2CCCCC2)c2ncn([C@@H]3O[C@H](CO)[C@@H](O)[C@H]3O)c2n1 | >50 | – | – | –
6 | CCCSc1nc(NC2CCCCC2)c2ncn([C@@H]3O[C@H](CO)[C@@H](O)[C@H]3O)c2n1 | >50 | – | – | –
7 | CC(C)Sc1nc(NC2CCCCC2)c2ncn([C@@H]3O[C@H](CO)[C@@H](O)[C@H]3O)c2n1 | >50 | – | – | –
8 | CCCCSc1nc(NC2CCCCC2)c2ncn([C@@H]3O[C@H](CO)[C@@H](O)[C@H]3O)c2n1 | >50 | – | – | pIC50 (Platelet [1]): 4.08
9 | CCCCN(CCCC)c1nc(SCC)nc2c1ncn2[C@@H]1O[C@H](CO)[C@@H](O)[C@H]1O | – | 77 | < 50 | –
10 | CSc1nc(NCc2ccccc2)c2ncn([C@@H]3O[C@H](CO)[C@@H](O)[C@H]3O)c2n1 | – | 52 | < 50 | –
11 | CCCSc1nc(NCc2ccccc2)c2ncn([C@@H]3O[C@H](CO)[C@@H](O)[C@H]3O)c2n1 | >50 | – | – | –
12 | CCCCSc1nc(NCc2ccccc2)c2ncn([C@@H]3O[C@H](CO)[C@@H](O)[C@H]3O)c2n1 | >50 | – | – | –
13 | CSc1nc(NCc2ccc(C)cc2)c2ncn([C@@H]3O[C@H](CO)[C@@H](O)[C@H]3O)c2n1 | – | 77 | < 50 | –
14 | CCSc1nc(NCc2ccc(C)cc2)c2ncn([C@@H]3O[C@H](CO)[C@@H](O)[C@H]3O)c2n1 | – | 88 | < 50 | –
15 | COc1ccc(CNc2nc(SC)nc3c2ncn3[C@@H]2O[C@H](CO)[C@@H](O)[C@H]2O)cc1 | – | 69 | < 50 | –
16 | CCSc1nc(NCc2ccc(OC)cc2)c2ncn([C@@H]3O[C@H](CO)[C@@H](O)[C@H]3O)c2n1 | – | 74 | < 50 | –
17 | CCCSc1nc(NCc2ccc(OC)cc2)c2ncn([C@@H]3O[C@H](CO)[C@@H](O)[C@H]3O)c2n1 | >50 | – | – | –

Row | SMILES | inhibition (INH) (Platelet [1]) [%] | Activity (Platelet [2]) [%] | inhibition at 300 µM (Platelet [3]) [%] | also measured
18 | CSc1nc(NCCc2ccccc2)c2ncn([C@@H]3O[C@H](CO)[C@@H](O)[C@H]3O)c2n1 | >50 | – | – | pIC50 (Platelet [1]): 4.44; inhibition (INH) (Platelet [4]): >50%; pIC50 (Platelet [4]): 5.52
19 | CCSc1nc(NCCc2ccccc2)c2ncn([C@@H]3O[C@H](CO)[C@@H](O)[C@H]3O)c2n1 | >50 | – | – | pIC50 (Platelet [1]): 4.54; inhibition (INH) (Platelet [4]): >50%; pIC50 (Platelet [4]): 4.52
20 | CCCSc1nc(NCCc2ccccc2)c2ncn([C@@H]3O[C@H](CO)[C@@H](O)[C@H]3O)c2n1 | >50 | – | – | pIC50 (Platelet [1]): 4.28; inhibition (INH) (Platelet [4]): >50%; pIC50 (Platelet [4]): 4.36
21 | CCCCSc1nc(NCCc2ccccc2)c2ncn([C@@H]3O[C@H](CO)[C@@H](O)[C@H]3O)c2n1 | >50 | – | – | pIC50 (Platelet [1]): 4.23; inhibition (INH) (Platelet [4]): < 50%
22 | OC[C@H]1O[C@@H](n2cnc3c(NCCc4ccccc4)nc(Sc4ccccc4)nc32)[C@H](O)[C@@H]1O | – | 57 | < 50 | –
23 | OC[C@H]1O[C@@H](n2cnc3c(NCCc4ccccc4)nc(SCc4ccccc4)nc32)[C@H](O)[C@@H]1O | – | 57 | < 50 | –
24 | COc1ccc(CCNc2nc(SC)nc3c2ncn3[C@@H]2O[C@H](CO)[C@@H](O)[C@H]2O)cc1 | >50 | – | – | –
25 | CCSc1nc(NCCc2ccc(OC)cc2)c2ncn([C@@H]3O[C@H](CO)[C@@H](O)[C@H]3O)c2n1 | >50 | – | – | pIC50 (Platelet [1]): 4.05
26 | CCCSc1nc(NCCc2ccc(OC)cc2)c2ncn([C@@H]3O[C@H](CO)[C@@H](O)[C@H]3O)c2n1 | >50 | – | – | –
27 | CCCCSc1nc(NCCc2ccc(OC)cc2)c2ncn([C@@H]3O[C@H](CO)[C@@H](O)[C@H]3O)c2n1 | >50 | – | – | pIC50 (Platelet [1]): 4.03
28 | COc1cccc(CCNc2nc(SC)nc3c2ncn3[C@@H]2O[C@H](CO)[C@@H](O)[C@H]2O)c1 | – | 71 | < 50 | –
29 | CCSc1nc(NCCc2cccc(OC)c2)c2ncn([C@@H]3O[C@H](CO)[C@@H](O)[C@H]3O)c2n1 | >50 | – | – | pIC50 (Platelet [1]): 4.42; inhibition (INH) (Platelet [4]): < 50%
30 | CCCSc1nc(NCCc2cccc(OC)c2)c2ncn([C@@H]3O[C@H](CO)[C@@H](O)[C@H]3O)c2n1 | >50 | – | – | pIC50 (Platelet [1]): 4.16
31 | CCCCSc1nc(NCCc2cccc(OC)c2)c2ncn([C@@H]3O[C@H](CO)[C@@H](O)[C@H]3O)c2n1 | – | 85 | < 50 | –
32 | CCSc1nc(NC(C)c2ccccc2)c2ncn([C@@H]3O[C@H](CO)[C@@H](O)[C@H]3O)c2n1 (some centres not stated) | >50 | – | – | –
33 | CSCCNc1nc(SCCC(F)(F)F)nc2c1ncn2[C@@H]1O[C@H](COP(=O)(O)OP(=O)(O)C(Cl)(Cl)P(=O)(O)O)[C@@H](O)[C@H]1O [CANGRELOR TETRASODIUM] | – | – | – | pIC50 (Platelet [5]): 9.40

From ChEMBL document CHEMBL2034940, “Synthesis of N6-alkyl(aryl)-2-alkyl(aryl)thioadenosines as antiplatelet agents” (Eur J Med Chem, 2012)
